Measured values from ChEMBL document CHEMBL3112507 (Bioorg Med Chem, 2014).
Calls of active or inactive are those of the source. No cut-off for these calls is given here.

Tests used:
HeLa = assay: Cytotoxicity against human HeLa cells assessed as cell viability at […] after 15 to 45 hrs by MTT assay; assay type: cell-based
[1] = molecular target: T1, Polyunsaturated fatty acid 5-lipoxygenase (Homo sapiens) (UniProt P09917); assay: (§1) Inhibition of 5-LOX (unknown origin) by UV-Vis spectrophotometry
T1 sequence (whole entry): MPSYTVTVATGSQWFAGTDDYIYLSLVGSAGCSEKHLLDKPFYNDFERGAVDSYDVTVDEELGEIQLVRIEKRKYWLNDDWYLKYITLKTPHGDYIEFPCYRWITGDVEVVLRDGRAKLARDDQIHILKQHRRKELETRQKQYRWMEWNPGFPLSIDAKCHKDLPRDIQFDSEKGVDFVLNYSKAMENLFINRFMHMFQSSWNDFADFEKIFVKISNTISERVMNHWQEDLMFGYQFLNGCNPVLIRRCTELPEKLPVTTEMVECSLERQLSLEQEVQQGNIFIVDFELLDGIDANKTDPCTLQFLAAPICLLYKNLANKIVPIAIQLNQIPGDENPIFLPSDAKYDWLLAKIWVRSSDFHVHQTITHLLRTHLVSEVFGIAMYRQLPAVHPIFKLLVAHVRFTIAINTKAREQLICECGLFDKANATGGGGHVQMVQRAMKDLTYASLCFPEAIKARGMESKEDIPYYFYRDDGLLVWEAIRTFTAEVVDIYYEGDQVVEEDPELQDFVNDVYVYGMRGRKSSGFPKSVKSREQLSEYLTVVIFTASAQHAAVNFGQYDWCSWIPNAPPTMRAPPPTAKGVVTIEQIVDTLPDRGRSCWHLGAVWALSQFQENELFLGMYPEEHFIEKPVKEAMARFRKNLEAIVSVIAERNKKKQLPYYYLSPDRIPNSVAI
Procedure, shortened: (§2)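 UV–visible spectral titration of the compounds with 5-LOX. Association constant Ka was obtained from 1/(Af−Aobs) = 1/(Af−Afc) + 1/(Ka[Af−Afc][L]). Ki was calculated as IC50/(1+[L]/Kd) using IC50 values from the enzyme immunoassay.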

[2] = molecular target: T2, Polyunsaturated fatty acid 5-lipoxygenase (Homo sapiens, UniProt P09917); assay: as §1; procedure, shortened: as §2
T2 sequence (P09917 whole entry): T1 sequence (whole entry)

[3] = molecular target: Phospholipase A2 (Homo sapiens) (UniProt P04054); assay: Inhibition of PLA2 (unknown origin) by Ellman's method
Sequence of Phospholipase A2 (Homo sapiens) (P04054 23-148 limits assumed): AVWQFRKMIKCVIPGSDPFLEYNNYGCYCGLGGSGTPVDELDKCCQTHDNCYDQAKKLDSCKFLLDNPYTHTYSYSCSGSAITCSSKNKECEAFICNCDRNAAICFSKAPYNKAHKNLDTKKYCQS

[4] = molecular target: Prostaglandin G/H synthase 1 (Homo sapiens) (UniProt P23219); assay: Inhibition of COX1 (unknown origin) by EIA
Sequence of Prostaglandin G/H synthase 1 (Homo sapiens) (P23219 whole entry): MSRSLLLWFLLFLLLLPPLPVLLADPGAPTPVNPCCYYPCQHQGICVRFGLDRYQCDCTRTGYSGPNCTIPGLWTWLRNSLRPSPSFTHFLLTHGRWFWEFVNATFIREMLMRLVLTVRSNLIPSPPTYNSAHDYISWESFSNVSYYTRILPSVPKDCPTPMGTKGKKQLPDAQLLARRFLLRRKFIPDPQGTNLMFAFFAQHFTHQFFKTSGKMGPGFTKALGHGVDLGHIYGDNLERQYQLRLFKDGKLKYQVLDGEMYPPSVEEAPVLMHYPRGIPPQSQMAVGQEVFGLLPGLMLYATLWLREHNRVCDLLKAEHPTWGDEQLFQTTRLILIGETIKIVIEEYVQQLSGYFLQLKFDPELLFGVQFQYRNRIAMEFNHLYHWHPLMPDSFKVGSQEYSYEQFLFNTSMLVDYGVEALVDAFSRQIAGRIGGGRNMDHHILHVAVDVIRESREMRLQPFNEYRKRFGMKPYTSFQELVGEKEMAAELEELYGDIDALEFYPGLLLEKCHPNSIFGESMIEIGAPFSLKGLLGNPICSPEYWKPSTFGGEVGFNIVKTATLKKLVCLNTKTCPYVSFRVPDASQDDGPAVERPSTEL

[5] = molecular target: T3, Prostaglandin G/H synthase 2 (Homo sapiens) (UniProt P35354); assay: Inhibition of COX2 (unknown origin) by EIA
T3 sequence (whole entry): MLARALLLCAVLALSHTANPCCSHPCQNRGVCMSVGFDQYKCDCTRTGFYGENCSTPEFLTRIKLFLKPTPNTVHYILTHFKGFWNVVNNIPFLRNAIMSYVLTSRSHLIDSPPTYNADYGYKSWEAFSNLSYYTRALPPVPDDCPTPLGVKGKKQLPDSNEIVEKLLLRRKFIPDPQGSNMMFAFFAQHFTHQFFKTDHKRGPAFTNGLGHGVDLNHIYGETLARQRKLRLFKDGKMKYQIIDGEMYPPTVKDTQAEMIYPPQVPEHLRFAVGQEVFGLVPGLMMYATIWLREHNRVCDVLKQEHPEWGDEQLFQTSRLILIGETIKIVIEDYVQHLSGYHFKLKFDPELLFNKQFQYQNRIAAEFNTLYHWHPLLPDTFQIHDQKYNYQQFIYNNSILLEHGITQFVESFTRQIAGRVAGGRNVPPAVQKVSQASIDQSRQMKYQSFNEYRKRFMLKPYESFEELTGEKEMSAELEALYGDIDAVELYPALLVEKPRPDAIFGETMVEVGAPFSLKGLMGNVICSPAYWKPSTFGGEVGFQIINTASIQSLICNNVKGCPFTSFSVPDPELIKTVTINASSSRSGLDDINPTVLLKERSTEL

[6] = Octanol-water partition coefficient, log P of the compound; assay type: physicochemical
[7] = molecular target: T2, Polyunsaturated fatty acid 5-lipoxygenase; assay: Inhibition of 5-LOX (unknown origin) using arachidonic acid as substrate after 5 mins by EIA in presence of pig liver esterase
Procedure, shortened: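 Same 5-LOX colorimetric immunoassay kit procedure (compounds at 0.01–100 µM in DMSO, AA substrate, chromogen, 490 nm, duplicates). Ester compounds were first treated with pig liver esterase, extracted per a reported procedure, before addition to the 5-LOX enzyme.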

[8] = molecular target: T2, Polyunsaturated fatty acid 5-lipoxygenase; assay: Inhibition of 5-LOX (unknown origin) using arachidonic acid as substrate after 5 mins by EIA
Procedure, shortened: (§3)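 Test compounds dissolved in DMSO at 0.01, 0.1, 1, 10 and 100 µM. Each was added to 5-LOX enzyme in assay buffer, and the reaction was started with arachidonic acid substrate. Plates were shaken 5 min, chromogen was added, shaken 5 min more, then read at 490 nm. Blanks were buffer plus AA; positive controls were enzyme plus AA. Run in duplicate, means with deviation <5% used. Percent inhibition was calculated from lipoxygenase activity; IC50 derived from the concentration series.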

[9] = molecular target: T1, Polyunsaturated fatty acid 5-lipoxygenase (Homo sapiens); assay: Inhibition of 5-LOX (unknown origin) using arachidonic acid as substrate at 0.01 uM after 5 mins by EIA; procedure, shortened: as §3
[10] = molecular target: T1, Polyunsaturated fatty acid 5-lipoxygenase (Homo sapiens); assay: Inhibition of 5-LOX (unknown origin) using arachidonic acid as substrate at 0.1 uM after 5 mins by EIA; procedure, shortened: as §3
[11] = molecular target: T1, Polyunsaturated fatty acid 5-lipoxygenase (Homo sapiens); assay: Inhibition of 5-LOX (unknown origin) using arachidonic acid as substrate at 1 uM after 5 mins by EIA; procedure, shortened: as §3
[12] = molecular target: T1, Polyunsaturated fatty acid 5-lipoxygenase (Homo sapiens); assay: Inhibition of 5-LOX (unknown origin) using arachidonic acid as substrate at 100 uM after 5 mins by EIA; procedure, shortened: as §3
[13] = molecular target: T1, Polyunsaturated fatty acid 5-lipoxygenase (Homo sapiens); assay: Inhibition of 5-LOX (unknown origin) using arachidonic acid as substrate at 10 uM after 5 mins by EIA; procedure, shortened: as §3

## COC(=O)CNC(=O)C(=O)c1cn(S(=O)(=O)c2ccc(C)cc2)c2ccccc12
HeLa
  Activity: Non-toxic
[1]
  Ka: 2.32 ×10⁶ /M
[2]
  Ki: 9.5 nM
[3]
  inhibition: inactive
[4]
  inhibition: inactive
[5]
  inhibition: inactive
[6]
  logP: 2.21
[7]
  IC50: 8 nM
[8]
  IC50: 9.7 nM
[9]
  inhibition: 50%
[10]
  inhibition: 51.5%
[11]
  inhibition: 67.7%
[12]
  inhibition: 98%
[13]
  inhibition: 85%

## Cc1ccc(S(=O)(=O)n2cc(C(=O)C(=O)NCC(=O)O)c3ccccc32)cc1
HeLa
  Activity: Non-toxic
[1]
  Ka: 2.07 ×10⁶ /M
[2]
  Ki: 8.4 nM
[3]
  inhibition: inactive
[4]
  inhibition: inactive
[5]
  inhibition: inactive
[8]
  IC50: 8.6 nM
[9]
  inhibition: 57.4%
[10]
  inhibition: 63.5%
[11]
  inhibition: 78.4%
[12]
  inhibition: 97.5%
[13]
  inhibition: 91.2%

## Cc1ccc(S(=O)(=O)n2cc(C(=O)C(=O)N[C@H](Cc3cnc[nH]3)C(=O)O)c3ccccc32)cc1
[1]
  Ka: 3.7 ×10⁴ /M
[2]
  Ki: 2530 nM
[3]
  inhibition: inactive
[4]
  inhibition: inactive
[5]
  inhibition: inactive
[8]
  IC50: 2800 nM
[9]
  inhibition: 20%
[10]
  inhibition: 28.5%
[11]
  inhibition: 48.7%
[12]
  inhibition: 64.7%
[13]
  inhibition: 55.5%

## COC(=O)[C@@H](Cc1c[nH]c2ccccc12)NC(=O)C(=O)c1cn(S(=O)(=O)c2ccc(C)cc2)c2ccccc12
[1]
  Ka: 6.67 ×10⁵ /M
[2]
  Ki: 37 nM
[3]
  inhibition: inactive
[4]
  inhibition: inactive
[5]
  inhibition: inactive
[6]
  logP: 2.34
[7]
  IC50: 14 nM
[8]
  IC50: 52 nM
[9]
  inhibition: 45.5%
[10]
  inhibition: 55.3%
[11]
  inhibition: 62.7%
[12]
  inhibition: 80.4%
[13]
  inhibition: 75.5%

## COC(=O)[C@H]1CCCN1C(=O)C(=O)c1c[nH]c2ccccc12
[3]
  inhibition: inactive
[4]
  inhibition: inactive
[5]
  inhibition: inactive
[8]
  IC50: 5460 nM
[9]
  inhibition: 22.5%
[10]
  inhibition: 25.5%
[11]
  inhibition: 40.2%
[12]
  inhibition: 60.6%
[13]
  inhibition: 59.8%

## Cc1ccc(S(=O)(=O)n2cc(C(=O)C(=O)N[C@H](CCC(=O)O)C(=O)O)c3ccccc32)cc1
[1]
  Ka: 1.1 ×10⁵ /M
[2]
  Ki: 95 nM
[3]
  inhibition: inactive
[4]
  inhibition: inactive
[5]
  inhibition: inactive
[8]
  IC50: 97 nM
[9]
  inhibition: 42%
[10]
  inhibition: 50.5%
[11]
  inhibition: 59.5%
[12]
  inhibition: 90.6%
[13]
  inhibition: 87.6%

## COC(=O)[C@@H](Cc1c[nH]c2ccccc12)NC(=O)C(=O)c1c[nH]c2ccccc12
[3]
  inhibition: inactive
[4]
  inhibition: inactive
[5]
  inhibition: inactive
[9]
  inhibition: 35%
[10]
  inhibition: 41.1%
[11]
  inhibition: 43.4%
[12]
  inhibition: 65%
[13]
  inhibition: 49.8%

## COC(=O)[C@H]1CCCN1C(=O)C(=O)c1cn(S(=O)(=O)c2ccc(C)cc2)c2ccccc12
[1]
  Ka: 1.2 ×10⁵ /M
[2]
  Ki: 320 nM
[3]
  inhibition: inactive
[4]
  inhibition: inactive
[5]
  inhibition: inactive
[6]
  logP: 2.19
[7]
  IC50: 750 nM
[8]
  IC50: 330 nM
[9]
  inhibition: 38.5%
[10]
  inhibition: 48.7%
[11]
  inhibition: 54.5%
[12]
  inhibition: 72%
[13]
  inhibition: 69.3%

## CC(C)(C)Sc1c(CC(C)(C)C(=O)O)n(Cc2ccc(Cl)cc2)c2ccc(OCc3ccc4ccccc4n3)cc12 [QUIFLAPON]
[8]
  IC50: 1.6 nM

## COC(=O)CC[C@@H](NC(=O)C(=O)c1c[nH]c2ccccc12)C(=O)OC
[3]
  inhibition: inactive
[4]
  inhibition: inactive
[5]
  inhibition: inactive
[8]
  IC50: 8330 nM
[9]
  inhibition: 36%
[10]
  inhibition: 40%
[11]
  inhibition: 44.8%
[12]
  inhibition: 55%
[13]
  inhibition: 51.2%

## Cc1ccc(S(=O)(=O)n2cc(C(=O)C(=O)N3CCC[C@@H]3C(=O)O)c3ccccc32)cc1
[1]
  Ka: 2.6 ×10⁵ /M
[2]
  Ki: 510 nM
[3]
  inhibition: inactive
[4]
  inhibition: inactive
[5]
  inhibition: inactive
[8]
  IC50: 600 nM
[9]
  inhibition: 27.3%
[10]
  inhibition: 45%
[11]
  inhibition: 53.5%
[12]
  inhibition: 74.3%
[13]
  inhibition: 68.8%

## COC(=O)[C@@H](Cc1cnc[nH]1)NC(=O)C(=O)c1cn(S(=O)(=O)c2ccc(C)cc2)c2ccccc12
[1]
  Ka: 1.01 ×10⁴ /M
[2]
  Ki: 4160 nM
[3]
  inhibition: inactive
[4]
  inhibition: inactive
[5]
  inhibition: inactive
[6]
  logP: 1.98
[7]
  IC50: 2980 nM
[8]
  IC50: 4330 nM
[9]
  inhibition: 30%
[10]
  inhibition: 40.5%
[11]
  inhibition: 45.3%
[12]
  inhibition: 63.8%
[13]
  inhibition: 58.2%

## Cc1ccc(S(=O)(=O)n2cc(C(=O)C(=O)N[C@H](Cc3c[nH]c4ccccc34)C(=O)O)c3ccccc32)cc1
[1]
  Ka: 3.6 ×10⁵ /M
[2]
  Ki: 9.9 nM
[3]
  inhibition: inactive
[4]
  inhibition: inactive
[5]
  inhibition: inactive
[8]
  IC50: 10 nM
[9]
  inhibition: 51%
[10]
  inhibition: 56.5%
[11]
  inhibition: 67.3%
[12]
  inhibition: 85%
[13]
  inhibition: 81.5%

## COC(=O)CC[C@@H](NC(=O)C(=O)c1cn(S(=O)(=O)c2ccc(C)cc2)c2ccccc12)C(=O)OC
[1]
  Ka: 1.06 ×10⁵ /M
[2]
  Ki: 820 nM
[3]
  inhibition: inactive
[4]
  inhibition: inactive
[5]
  inhibition: inactive
[6]
  logP: 2.12
[7]
  IC50: 130 nM
[8]
  IC50: 900 nM
[9]
  inhibition: 18.5%
[10]
  inhibition: 35.2%
[11]
  inhibition: 51.8%
[12]
  inhibition: 65%
[13]
  inhibition: 60.3%

## COC(=O)CNC(=O)C(=O)c1c[nH]c2ccccc12
[3]
  inhibition: inactive
[4]
  inhibition: inactive
[5]
  inhibition: inactive
[8]
  IC50: 3500 nM
[9]
  inhibition: 40%
[10]
  inhibition: 46.2%
[11]
  inhibition: 47.8%
[12]
  inhibition: 70%
[13]
  inhibition: 55.5%

## COC(=O)[C@@H](Cc1cnc[nH]1)NC(=O)C(=O)c1c[nH]c2ccccc12
[3]
  inhibition: inactive
[4]
  inhibition: inactive
[5]
  inhibition: inactive
[9]
  inhibition: 30%
[10]
  inhibition: 37.7%
[11]
  inhibition: 40.8%
[12]
  inhibition: 65%
[13]
  inhibition: 45.5%
